Screens: PubChem, several laboratories
A selection: hits, their analogues and other compounds. The true share with any hit is near 2.2%.
HTR2A ag – mouse Htr2a agonists via beta-arrestin recruitment, primary screen, cell-based, luminescence; 5-hydroxytryptamine receptor 2A (Mus musculus), P35363; AID 624169, 2012; CHO-K1 mHTR2A beta-arrestin complementation; percent of 30 µM serotonin response; 0.66% of 360,000 active; activation, % at 7.6 µM;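 active means activation above a run cutoff, the mean activation of all tested compounds plus 3 SD, cut at about 14% in these data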
CCR6 antag – CCR6 receptor antagonists, primary screen, cell-based, CHO-K1, luminescence, beta-arrestin, uHTS. C-C chemokine receptor type 6 (Homo sapiens), P51684. CHO-K1 CCR6 PathHunter beta-arrestin, CCL20-stimulated. inhibition, % at 20 µM. 0.49% of 340,000 active. AID 493098, 2011;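 active means compounds whose inhibition of the agonist-driven luminescence signal at 20 µM reaches about 50%, limit read from the data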;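 further: cells stimulated with CCL20 at 14 nM final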
Target sequence (P51684 whole entry, looked up): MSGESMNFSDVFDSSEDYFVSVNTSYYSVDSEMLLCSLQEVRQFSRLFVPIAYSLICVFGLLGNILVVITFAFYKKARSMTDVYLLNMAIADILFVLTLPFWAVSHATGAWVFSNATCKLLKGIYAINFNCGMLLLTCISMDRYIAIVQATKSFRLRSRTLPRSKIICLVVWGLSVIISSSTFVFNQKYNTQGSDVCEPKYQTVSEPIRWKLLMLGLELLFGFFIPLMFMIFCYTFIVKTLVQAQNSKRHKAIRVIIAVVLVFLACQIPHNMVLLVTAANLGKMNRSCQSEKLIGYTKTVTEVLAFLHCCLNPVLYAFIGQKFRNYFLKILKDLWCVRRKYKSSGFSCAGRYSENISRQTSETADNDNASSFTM
EBI2 antag – EBI2 receptor antagonists, beta-arrestin recruitment, primary screen, cell-based, luminescence, 7a,25-OHC stimulation, uHTS; 7a,25-OHC stimulated; 0.81% of 360,000 active; AID 651636, 2012; inhibition, % at 5 µM; in the data active means inhibition above about 38%;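 further: enzyme fragment complementation signal reports receptor beta-arrestin coupling in cells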
Target sequence (P32249 whole entry, looked up, the tested form may be a part): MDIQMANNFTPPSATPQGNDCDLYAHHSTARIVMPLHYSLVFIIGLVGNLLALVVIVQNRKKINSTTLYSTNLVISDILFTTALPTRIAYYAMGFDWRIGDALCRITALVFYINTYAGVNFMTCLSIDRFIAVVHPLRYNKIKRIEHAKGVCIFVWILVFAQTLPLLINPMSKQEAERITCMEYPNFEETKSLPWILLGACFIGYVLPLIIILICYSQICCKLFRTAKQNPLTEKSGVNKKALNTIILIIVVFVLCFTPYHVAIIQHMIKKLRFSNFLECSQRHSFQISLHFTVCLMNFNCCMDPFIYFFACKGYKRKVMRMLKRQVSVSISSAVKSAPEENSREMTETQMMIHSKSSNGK
APJ antagonist – antagonists of human apelin receptor APJ, primary screen, CHO-K1 cells, beta-arrestin complementation, luminescence | P35414 | AID 2521, 2010 | inhibition, % at 20 µM | 0.32% of 330,000 active;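 active means inhibition above about 40% at 20 µM, limit read from the data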;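 further: cells challenged with 10 nM apelin-13 agonist together with compound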
CXCR6 block – CXCR6 receptor inhibitors, primary screen, cell-based, beta-arrestin, luminescence, CHO-K1 PathHunter, 1536-well; inhibition, % at 20 µM; AID 602244, 2012; 0.36% of 360,000 active; in the data active means inhibition above about 34%, passing the limit was not always enough;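 further: antagonist mode with CXCL16 agonist at 10 nM final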
APJ agonist – agonists of human apelin receptor APJ, primary screen, CHO-K1 cells, PathHunter beta-arrestin, luminescence | 0.11% of 330,000 active | activation, % at 20 µM | 0% DMSO wells, 100% apelin | P35414;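 active means activation more than six SD over the plate average, tested at 20 µM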
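system = engineered CHO-K1 APJ arrestin reporter cells | input = 1000 cells per well | timing = overnight seeding, 90 min compound at 25 °C, 1 h detection | measured by = enzyme-fragment complementation luminescence | read-out = beta-arrestin recruitment to APJ as agonist activity, luminescent signal | control set = negative DMSO alone, positive Apelin-13 at 10 nM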
CXCR6 confirm – CXCR6 receptor antagonists, confirmation, cell-based, single concentration, beta-arrestin, luminescence. shares compounds with CXCR6 block. CHO-K1 CXCR6 PathHunter beta-arrestin. inhibition, % at 20 µM. 65% of 700 active. AID 602409, 2012;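 active means mean inhibition over four retests above 40%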;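 further: receptor stimulated with 10 nM CXCL16 agonist; beta-galactosidase fragment complementation upon beta-arrestin recruitment to receptor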
Each line names hits and unclear results; the compound was inactive in the other large screens (follow-up assays come after a bar, where shown).

COCCCn1c(N)c(-c2nc3ccccc3n2C)c2nc3ccccc3nc21	CXCR6 block 43.4 (no result: CCR6 antag) | CXCR6 confirm 64.9
CC(C)[C@@H]1Cc2[nH]c(=O)[nH]c(=O)c2[C@H](C)O1	none (no result: CCR6 antag, APJ antagonist, APJ agonist)
COc1ccccc1-c1cnc2c(c1)C(=O)N([C@@H](C)CO)C[C@@H](C)[C@H](CN(C)C(=O)c1cccnc1)O2	none (no result: CCR6 antag, APJ antagonist, APJ agonist)
COc1ccc(/C=C(/C(=O)c2cccs2)N2C=CC=CC2=C(C#N)C#N)cc1	CCR6 antag 83.8, CXCR6 block 61.8 (no result: APJ antagonist, APJ agonist) | CXCR6 confirm 57.4
CC(=O)Nc1ccc(S(=O)(=O)Nc2nccc(C)n2)cc1	none
COc1ccccc1N(C)S(=O)(=O)c1ccc(Cl)c(C(=O)Nc2ccccc2N2CCOCC2)c1	none (no result: APJ antagonist, APJ agonist)
Cc1cccc(NC(=O)N2CCN(Cc3ccc4c(c3)OCO4)CC2)c1C	none
CC1(C(=O)NC2CCc3ccccc32)CCN1CCc1ccccc1 (centres undefined)	none (no result: CCR6 antag, APJ antagonist, APJ agonist)
COc1cc2c(cc1OC)CN(C(=O)CSc1nc(N)c(C#N)cc1C#N)CC2	CXCR6 block 45.7 | CXCR6 confirm inactive
O=C(NCc1ccccc1)c1cc(C2CCCCN2C(=O)c2cccs2)on1 (centres undefined)	none (no result: CCR6 antag, APJ antagonist, APJ agonist)
Cc1ccccc1CS(=O)(=O)c1ncc(Cl)c(C(=O)Nc2ccc(F)cc2)n1	EBI2 antag 52.9, CXCR6 block 57.6 (no result: CCR6 antag) | CXCR6 confirm 58.2
O=C(CSCC(=O)NCc1ccco1)NCc1ccco1	none
Cc1nn(C)c(C(=O)NC(=S)Nc2ccccc2O)c1Cl	CCR6 antag 50.1, CXCR6 block 43.8 | CXCR6 confirm inactive
Fc1ccc(CNC(=S)Nc2ccccc2Cl)cc1	CXCR6 block 47.1 | CXCR6 confirm inactive
CCOC(=O)C1=C[C@@H](C(C)(C)C)N(S(=O)(=O)c2ccc(C)cc2)[C@H]1c1ccc(Cl)c(Cl)c1	none (no result: CCR6 antag, APJ antagonist, APJ agonist)
CCN1C(=O)[C@H]2[C@@H](c3ccc(C(F)(F)F)cc3)N[C@]3(CCCN(Cc4ccco4)C3=O)[C@H]2C1=O	CXCR6 block 54.9 (no result: CCR6 antag, APJ antagonist, APJ agonist) | CXCR6 confirm inactive
COc1cc(C#Cc2c(-c3cncn3C)n(C)c3ccc(-c4ccc(OC)nc4)cc23)cc(OC)c1	none
CC(C)(C)NC(=O)C1C(c2ccccc2)=Nc2ccccc2N1C(=O)c1ccc(C(F)(F)F)cc1 (centres undefined)	none (no result: CCR6 antag, APJ antagonist, CXCR6 block, APJ agonist)
COc1ccc(C(=O)N/C(=C\c2ccco2)C(=O)OCc2ccco2)cc1	none
O=C1CCCC2=C1C1(CCCC1)N=C(Nc1nc3ccccc3o1)N2	none (no result: CCR6 antag, APJ antagonist, APJ agonist)
CN(CC(=O)Nc1cc(S(=O)(=O)N2CCCC2)ccc1Cl)Cc1cccs1	CXCR6 block 28.7 | CXCR6 confirm 51.5
C=C1C(=O)[C@]23C[C@H]1CCC2[C@@]1(C)C(C[C@@H]3O)[C@](C)(C(=O)OC)CC[C@@H]1OC(C)=O (some centres undefined)	EBI2 antag 80.5, CXCR6 block 68.9 (no result: CCR6 antag, APJ antagonist, APJ agonist) | CXCR6 confirm 88.8
Cc1ccc(NC(=S)NNC(=O)Nc2ccccc2)cc1	APJ antagonist 43.5, CXCR6 block 53.2 (no result: CCR6 antag) | CXCR6 confirm inactive
COc1ccc2nc(-n3c(O)c(C4=c5ccccc5=NC4=O)[nH]c3=S)sc2c1	CCR6 antag 78.1, CXCR6 block 64.5 (no result: APJ antagonist, APJ agonist) | CXCR6 confirm 51.8
CCN(CC)C(=O)C1=C(C)N(Cc2ccc(F)cc2)C(=O)C(CC(=O)NCCCN(C)C)C1 (centres undefined)	none (no result: CCR6 antag, APJ antagonist, APJ agonist)
N=C1SCC(=O)N1c1ncc(Cc2ccc(F)cc2)s1	CXCR6 block 50.8 (no result: CCR6 antag) | CXCR6 confirm 67.8
CC(=O)Nc1ccc(NC(=O)CN2C(=O)COc3ccc(S(=O)(=O)N4CCOCC4)cc32)cc1	none
CCc1nc2ccc(C(=O)NCc3ccc4c(c3)OCO4)cn2c1N(CCC(C)C)CCN(C)C	none (no result: CCR6 antag, APJ antagonist, APJ agonist)
CC(=O)c1ccc(OCC(=O)OCC(=O)c2ccc(S(=O)(=O)N3CCCCC3)cc2)cc1	CXCR6 block 40.2 (no result: CCR6 antag, APJ antagonist, APJ agonist) | CXCR6 confirm inactive
COc1ccc(OC2C(=O)N(Cc3ccc(F)cc3)C2c2cc(OC)c(OC)c(OC)c2)cc1 (centres undefined)	none
C=C1C(=O)[C@]23C[C@H]1CC[C@H]2[C@]1(C)[C@@H](OC(C)=O)CC[C@@](C)(C(=O)OC)[C@H]1C[C@@H]3OC(C)=O	none (no result: CCR6 antag, APJ antagonist, APJ agonist)
Cc1cccc(CS(=O)(=O)c2ncc(Cl)c(C(=O)NCc3ccccc3)n2)c1	CXCR6 block 56.8 | CXCR6 confirm 63.5
Cc1cc(C)n(C(C[N+](=O)[O-])c2ccc(Cl)cc2)n1 (centres undefined)	CXCR6 block 44.5 | CXCR6 confirm inactive
Nc1c(C(=O)Nc2ccc3c(c2)OCCO3)nnn1Cc1cccc(Cl)c1	none (no result: CCR6 antag)
COc1cccc(OC)c1C(=O)Nc1ccc2nc(C)c(C)nc2c1	CXCR6 block 65.2 | CXCR6 confirm inactive
CN(C(=O)c1cccc(NC(=O)Cc2ccc(NC(=O)C3CCN(C(=O)C4CCCC4)CC3)cc2)c1)C1CCCC1	none (no result: APJ antagonist, APJ agonist)
COCCNC(=O)C1(C)CCN(C(=O)c2ccc(SC(F)(F)F)cc2)C1 (centres undefined)	none (no result: CCR6 antag, APJ antagonist, APJ agonist)
CCCCCCN1C[C@@H](O)[C@H](n2cc(COC(=O)c3ccccc3)nn2)C[C@@H]1c1ccc(C)cc1	none (no result: CCR6 antag, APJ antagonist, APJ agonist)
C=C(C)c1cccc(C(C)(C)NC(=O)N2CCN(c3ccc(OC)cc3)CC2)c1	none
O=[N+]([O-])c1ccc(CN2CCN(c3ncccn3)CC2)cc1	none
CCC1=NN(C(=O)c2ccc(Br)cc2)C(O)(c2ccccc2)C1 (centres undefined)	CCR6 antag 73.4, CXCR6 block 48.1 | CXCR6 confirm inactive
COc1cc(-c2nnc(SCc3ccccc3Cl)o2)cc(OC)c1OC	none
C[C@@H](NC(=O)c1[nH]cnc1C(=O)Nc1ccccc1F)c1ccccc1	CXCR6 block 42.3 (no result: CCR6 antag, APJ antagonist, APJ agonist) | CXCR6 confirm inactive
CCC(C)[C@H](NC(=O)N1CCN(c2cccc(C(F)(F)F)c2)CC1)C(=O)OC (some centres undefined)	CXCR6 block 50.9 | CXCR6 confirm inactive
Nc1nc(N)c2c(ccc3c2ccn3Cc2cccc([N+](=O)[O-])c2)n1	CXCR6 block 61.9 (no result: CCR6 antag, APJ antagonist, APJ agonist) | CXCR6 confirm 68.3
CCCc1ccc(OC(=O)c2cccs2)cc1	CXCR6 block 50.1 | CXCR6 confirm inactive
COc1ccc(S(=O)(=O)N2CCC[C@H]2C(=O)N2CCC[C@H]2C(=O)N[C@@H](C)c2ccccc2)cc1C	none (no result: CCR6 antag, APJ antagonist, APJ agonist)
